Assay results published in ChEMBL document CHEMBL3232756, “Synthesis and biological evaluation of N-dehydrodipeptidyl-N,N'-dicyclohexylurea analogs” (Eur J Med Chem, 2014).

Experiments:
[1] = tested on: Escherichia coli; assay: Antimicrobial activity against Escherichia coli ESS 2231 at 0.02 ml of 1 mg/ml after 24 hrs by cup plate method; type: functional; details: ESS 2231, 24 h, read-out: DIZ
Summary of the method: (§1)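 Cup-plate diffusion on Mueller-Hinton/nutrient agar swab-streaked with suspension, 6 mm cups bored. Each compound at 1 mg/ml in DMSO, 0.02 ml per cup; DMSO as solvent control. Amoxicillin for bacteria and fluconazole for fungi at 200 and 500 respectively as references. Incubation 37 °C for 24 h. Inhibition zone diameter in mm, triplicate, mean ± SD.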

[2] = Antioxidant activity assessed as trolox equivalents of cupric reducing antioxidant capacity after 30 mins; type: functional
Summary of the method: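 Mix of 1 ml CuCl2 (10 mM), 1 ml ethanolic neocuproine (7.5 mM), 1 ml ammonium acetate buffer (pH 7.0, 1 M), 1 ml compound or standard solution and 0.1 ml water, total 4.1 ml. A450 read after 30 min against reagent blank. TEAC = ε test/ε Trolox.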

[3] = tested on: Aspergillus niger; assay: Antimicrobial activity against Aspergillus niger MTCC 292 at 0.02 ml of 1 mg/ml after 24 hrs by cup plate method; type: functional; details: MTCC 292, 24 h, read-out: DIZ; summary of the method: as §1
[4] = tested on: Brain; assay: Antioxidant activity against lipid peroxidation in Wister rat brain homogenates assessed as thiobarbituric acid reactive substance formation after 30 mins by spectrophotometer analysis; type: functional, tissue-based; details: 0.5 h
Summary of the method: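 Whole brain minus cerebellum from overnight-fasted rats of either sex, 200–220 g. Homogenized 10% w/v in 0.15 M KCl and spun at 800 rpm for 10 min. Reaction incubated 37 °C for 30 min, then TBA:TCA (1:1) and BHT added, heated 80 °C for 20 min, cooled, centrifuged, A532 read.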

[5] = tested on: Rattus norvegicus; assay: Antiinflammatory activity in Wister rat assessed as inhibition of carrageenan-induced paw edema at 100 mg/kg, po administered 1 hr before carrageenan challenge measured after 3 hrs by plethysmograph analysis; type: functional
Summary of the method: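 Rats of either sex, 150–220 g, food withheld 4 h. Compound or diclofenac sodium 100 mg/kg p.o., or 0.5% sodium CMC at 10 ml/kg as vehicle control, given 1 h before 0.05 ml of 1% carrageenan subplantar into the right hind paw. Paw volume read by water-displacement plethysmograph at 0, 30, 60, 120 and 180 min. % edema inhibition = 100(1−Vt/Vc); n=5, control n=6; ANOVA/Dunnett.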

[6] = tested on: Bacillus subtilis; assay: Antimicrobial activity against Bacillus subtilis MTCC 441 at 0.02 ml of 1 mg/ml after 24 hrs by cup plate method; type: functional; details: MTCC 441, 24 h, read-out: DIZ; summary of the method: as §1
[7] = tested on: Staphylococcus aureus; assay: Antimicrobial activity against Staphylococcus aureus MTCC 96 at 0.02 ml of 1 mg/ml after 24 hrs by cup plate method; type: functional; details: MTCC 96, 24 h, read-out: DIZ; summary of the method: as §1
[8] = tested on: Pseudomonas aeruginosa; assay: Antimicrobial activity against Pseudomonas aeruginosa MTCC 1688 at 0.02 ml of 1 mg/ml after 24 hrs by cup plate method; type: functional; details: MTCC 1688, 24 h, read-out: DIZ; summary of the method: as §1
[9] = tested on: Mus musculus; assay: Analgesic activity in Swiss albino mouse assessed as inhibition of acetic acid-induced writhing response at 100 mg/kg, po administered 1 hr before acetic acid challenge after 5 mins; type: functional
[10] = tested on: Mus musculus; assay: Acute toxicity in Swiss albino mouse assessed as mortality up to 1500 mg/kg, po; type: organism-based; design: dose 1500 mg/kg, route oral; details: in vivo
Summary of the method: (§2)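 Swiss albino mice (6–8 weeks, 25–30 g) were dosed orally at 500, 1000 or 1500 mg/kg, following OECD guidelines. Body weight, food and water intake, behavioural patterns and mortality were recorded and compared with a control group.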

[11] = Antioxidant activity assessed as hydroxyl radical scavenging activity after 15 mins; type: functional
Summary of the method: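 Deoxyribose degradation mix: 2-deoxy-2-ribose 2.8 mM, KH2PO4–KOH 20 mM pH 7.4, FeCl3, EDTA, H2O2 1.0 mM, ascorbic acid, plus compound in methanol. Incubated 1 h at 37 °C. A 0.5 ml aliquot taken with 1 ml 2.8% TCA and 1 ml 1% TBA, heated 90 °C for 15 min, cooled, A532 read. % inhibition against blank.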

[12] = tested on: Mus musculus; assay: Acute toxicity in Swiss albino mouse assessed as gross behavioral changes up to 1500 mg/kg, po; type: organism-based; design: dose 1500 mg/kg, route oral; details: in vivo; summary of the method: as §2
[13] = tested on: Radical scavenging activity; assay: Antioxidant activity assessed as DPPH radical scavenging activity after 20 to 30 mins; type: functional
Summary of the method: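 Test solution (2 ml at 25, 50, 75, 100, 125) mixed with 2 ml ethanolic DPPH, held in the dark at ambient temperature 20–30 min, then A517 read against an ethanol blank. Tocopherol used as standard. % scavenging = (Acontrol−Atest)/Acontrol×100, run in triplicate. IC50 read graphically from the % scavenging versus concentration plot.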

[14] = tested on: Candida albicans; assay: Antimicrobial activity against Candida albicans MTCC 227 at 0.02 ml of 1 mg/ml after 24 hrs by cup plate method; type: functional; details: MTCC 227, 24 h, read-out: DIZ; summary of the method: as §1

O=C(NC(CS)C(=O)N(C(=O)NC1CCCCC1)C1CCCCC1)/C(=C\c1ccc(F)cc1)NC(=O)c1ccccc1 (stereo not given)
zone of inhibition at 1000 µg/mL [1]: 14.3 mm
TEAC (Trolox equivalents) [2]: 3.6
zone of inhibition at 1000 µg/mL [3]: 18.2 mm
IC50 [4]: 74.7 µM
inhibition in vivo at 100 mg/kg [5]: 25%
zone of inhibition at 1000 µg/mL [6]: 14.5 mm
zone of inhibition at 1000 µg/mL [7]: 11.4 mm
zone of inhibition at 1000 µg/mL [8]: 16.6 mm
inhibition in vivo at 100 mg/kg [9]: 42%
Activity [10]: Non-toxic
IC50 [11]: 51 µM
Activity [12]: Non-toxic
IC50 [13]: 58.8 µM
zone of inhibition at 1000 µg/mL [14]: 17.1 mm

COc1cc(/C=C(/NC(=O)c2ccccc2)C(=O)NC(CS)C(=O)N(C(=O)NC2CCCCC2)C2CCCCC2)ccc1O (stereo not given)
zone of inhibition at 1000 µg/mL [1]: 24.6 mm
TEAC (Trolox equivalents) [2]: 3.6
zone of inhibition at 1000 µg/mL [3]: 19.3 mm
IC50 [4]: 81.6 µM
inhibition in vivo at 100 mg/kg [5]: 38.4%
zone of inhibition at 1000 µg/mL [6]: 20.2 mm
zone of inhibition at 1000 µg/mL [7]: 22.1 mm
zone of inhibition at 1000 µg/mL [8]: 20.8 mm
inhibition in vivo at 100 mg/kg [9]: 48%
Activity [10]: Non-toxic
IC50 [11]: 92.8 µM
Activity [12]: Non-toxic
zone of inhibition at 1000 µg/mL [14]: 20.4 mm

CC(=O)Oc1ccccc1C(=O)O [ASPIRIN]
inhibition in vivo at 100 mg/kg [9]: 63.1%

Cc1cc(C(C)(C)C)c(O)c(C(C)(C)C)c1 [BUTYLATED HYDROXYTOLUENE]
IC50 [4]: 57.8 µM

O=C1O[C@H]([C@@H](O)CO)C(O)=C1O [ASCORBIC ACID]
TEAC (Trolox equivalents) [2]: 2.63
IC50 [11]: 49.9 µM

COc1ccc(/C=C(/NC(=O)c2ccccc2)C(=O)NCC(=O)N(C(=O)NC2CCCCC2)C2CCCCC2)cc1
zone of inhibition at 1000 µg/mL [1]: 15.8 mm
TEAC (Trolox equivalents) [2]: 1.24
zone of inhibition at 1000 µg/mL [3]: 18.8 mm
IC50 [4]: 108 µM
inhibition in vivo at 100 mg/kg [5]: 12%
zone of inhibition at 1000 µg/mL [6]: 11.3 mm
zone of inhibition at 1000 µg/mL [7]: 14.3 mm
zone of inhibition at 1000 µg/mL [8]: 10.3 mm
inhibition in vivo at 100 mg/kg [9]: 39.6%
Activity [10]: Non-toxic
IC50 [11]: 92.7 µM
Activity [12]: Non-toxic
IC50 [13]: 92.7 µM
zone of inhibition at 1000 µg/mL [14]: 19.6 mm

O=C(NCC(=O)N(C(=O)NC1CCCCC1)C1CCCCC1)/C(=C\c1ccc(F)cc1)NC(=O)c1ccccc1
zone of inhibition at 1000 µg/mL [1]: 16.5 mm
TEAC (Trolox equivalents) [2]: 1.22
zone of inhibition at 1000 µg/mL [3]: 20.8 mm
IC50 [4]: 97.2 µM
inhibition in vivo at 100 mg/kg [5]: 20.6%
zone of inhibition at 1000 µg/mL [6]: 20.1 mm
zone of inhibition at 1000 µg/mL [7]: 19.3 mm
zone of inhibition at 1000 µg/mL [8]: 17.6 mm
inhibition in vivo at 100 mg/kg [9]: 22%
Activity [10]: Non-toxic
IC50 [11]: 88.7 µM
Activity [12]: Non-toxic
IC50 [13]: 88.7 µM
zone of inhibition at 1000 µg/mL [14]: 19.2 mm

CC(C)c1ccc(/C=C(/NC(=O)c2ccccc2)C(=O)NCC(=O)N(C(=O)NC2CCCCC2)C2CCCCC2)cc1
zone of inhibition at 1000 µg/mL [1]: 18.1 mm
TEAC (Trolox equivalents) [2]: 1.19
zone of inhibition at 1000 µg/mL [3]: 21.2 mm
IC50 [4]: 60.4 µM
inhibition in vivo at 100 mg/kg [5]: 26%
zone of inhibition at 1000 µg/mL [6]: 18.4 mm
zone of inhibition at 1000 µg/mL [7]: 16.4 mm
zone of inhibition at 1000 µg/mL [8]: 17.3 mm
inhibition in vivo at 100 mg/kg [9]: 47.4%
Activity [10]: Non-toxic
IC50 [11]: 60.4 µM
Activity [12]: Non-toxic
IC50 [13]: 61 µM
zone of inhibition at 1000 µg/mL [14]: 13.1 mm

Cc1ccc(/C=C(/NC(=O)c2ccccc2)C(=O)NC(CS)C(=O)N(C(=O)NC2CCCCC2)C2CCCCC2)cc1 (stereo not given)
zone of inhibition at 1000 µg/mL [1]: 22.7 mm
TEAC (Trolox equivalents) [2]: 2.36
zone of inhibition at 1000 µg/mL [3]: 15.4 mm
IC50 [4]: 113 µM
inhibition in vivo at 100 mg/kg [5]: 35.5%
zone of inhibition at 1000 µg/mL [6]: 15.8 mm
zone of inhibition at 1000 µg/mL [7]: 16.8 mm
zone of inhibition at 1000 µg/mL [8]: 18.4 mm
inhibition in vivo at 100 mg/kg [9]: 41.2%
Activity [10]: Non-toxic
IC50 [11]: 66.3 µM
Activity [12]: Non-toxic
IC50 [13]: 84 µM
zone of inhibition at 1000 µg/mL [14]: 14.2 mm

Cc1ccc(/C=C(/NC(=O)c2ccccc2)C(=O)NCC(=O)N(C(=O)NC2CCCCC2)C2CCCCC2)cc1
zone of inhibition at 1000 µg/mL [1]: 13.3 mm
TEAC (Trolox equivalents) [2]: 1.24
zone of inhibition at 1000 µg/mL [3]: 14.5 mm
IC50 [4]: 127 µM
inhibition in vivo at 100 mg/kg [5]: 23.9%
zone of inhibition at 1000 µg/mL [6]: 13.2 mm
zone of inhibition at 1000 µg/mL [7]: 15.5 mm
zone of inhibition at 1000 µg/mL [8]: 17.6 mm
inhibition in vivo at 100 mg/kg [9]: 48.8%
Activity [10]: Non-toxic
IC50 [11]: 101 µM
Activity [12]: Non-toxic
IC50 [13]: 71.9 µM
zone of inhibition at 1000 µg/mL [14]: 13.4 mm

O=C(NCC(=O)N(C(=O)NC1CCCCC1)C1CCCCC1)/C(=C\c1ccc(Cl)cc1)NC(=O)c1ccccc1
zone of inhibition at 1000 µg/mL [1]: 16.3 mm
TEAC (Trolox equivalents) [2]: 0.93
zone of inhibition at 1000 µg/mL [3]: 13.5 mm
IC50 [4]: 96.8 µM
inhibition in vivo at 100 mg/kg [5]: 15.2%
zone of inhibition at 1000 µg/mL [6]: 13.5 mm
zone of inhibition at 1000 µg/mL [7]: 11.8 mm
zone of inhibition at 1000 µg/mL [8]: 9.2 mm
inhibition in vivo at 100 mg/kg [9]: 27.6%
Activity [10]: Non-toxic
IC50 [11]: 83.7 µM
Activity [12]: Non-toxic
IC50 [13]: 83.7 µM
zone of inhibition at 1000 µg/mL [14]: 12.7 mm

COc1ccc(/C=C(/NC(=O)c2ccccc2)C(=O)NC(CS)C(=O)N(C(=O)NC2CCCCC2)C2CCCCC2)cc1 (stereo not given)
zone of inhibition at 1000 µg/mL [1]: 16.4 mm
TEAC (Trolox equivalents) [2]: 2.91
zone of inhibition at 1000 µg/mL [3]: 20.3 mm
IC50 [4]: 127 µM
inhibition in vivo at 100 mg/kg [5]: 31.5%
zone of inhibition at 1000 µg/mL [6]: 20.1 mm
zone of inhibition at 1000 µg/mL [7]: 19.2 mm
zone of inhibition at 1000 µg/mL [8]: 17.7 mm
inhibition in vivo at 100 mg/kg [9]: 36%
Activity [10]: Non-toxic
IC50 [11]: 97.2 µM
Activity [12]: Non-toxic
IC50 [13]: 88.7 µM
zone of inhibition at 1000 µg/mL [14]: 19.8 mm

O=C(O)Cc1ccccc1Nc1c(Cl)cccc1Cl [DICLOFENAC SODIUM]
inhibition in vivo at 100 mg/kg [5]: 66.8%
